Measurements as given in ChEMBL document CHEMBL1122810 (J Med Chem, 1984).
pIC50: −log10 of the molar value.

What was measured:
L1210 [1] = assay: Growth inhibition of L1210 cell lines; assay type: functional, cell-based; settings: Mus musculus
How it was run: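 L1210 murine leukemia cells were incubated with drug in culture for 48 h. Percent cell growth relative to untreated controls was plotted against concentration to obtain the IC50.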

L1210 [2] = assay: (§1) Cytotoxic activity with respect to methotrexate; assay type: functional, Mus musculus
Dihydrofolate reductase = biological target: T1, Dihydrofolate reductase (Mus musculus, UniProt P00375); assay: Inhibitory activity towards dihydrofolate reductase in L1210 murine leukemia cell lines; assay type: cell-based
T1 sequence (P00375 whole entry): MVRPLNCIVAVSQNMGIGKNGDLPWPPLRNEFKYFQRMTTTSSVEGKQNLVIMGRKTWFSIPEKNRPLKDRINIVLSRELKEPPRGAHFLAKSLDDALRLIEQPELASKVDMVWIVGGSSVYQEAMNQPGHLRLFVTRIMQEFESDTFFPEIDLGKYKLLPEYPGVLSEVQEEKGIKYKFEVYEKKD

H35 [3] = assay: Growth inhibition of H35 cell lines; assay type: functional, cell-based; settings: Rattus norvegicus
How it was run: (§2)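 H35 rat hepatoma cells and the transport-defective H35R0.3 subline, which has normal DHFR content, were incubated with drug for 72 h, and the IC50 was determined.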

Mus musculus [4] = assay: Inoculation of 10 e5 L1210 cells, ip, on day 0, & treatment was started on day 1 with the administration of the compound, ip, in groups of five B6D2F1J male mice at dose 10 mg/kg; assay type: functional
Mus musculus [5] = assay: Inoculation of 10 e5 L1210 cells, ip, on day 0, & treatment was started on day 1 with the administration of the compound, ip, in groups of five B6D2F1J male mice at dose 40 mg/kg; assay type: functional
H35 [6] = assay: as §1; assay type: functional, Rattus norvegicus
H35R0.3 [7] = assay: as §1; assay type: functional, Rattus norvegicus
Mus musculus [8] = assay: Inoculation of 10 e5 L1210 cells, ip, on day 0, & treatment was started on day 1 with the administration of the compound, ip, in groups of five B6D2F1J male mice at dose 20 mg/kg; assay type: functional
H35R0.3 [9] = assay: Growth inhibition of H35R0.3 cell lines; assay type: functional, cell-based; settings: Rattus norvegicus; how it was run: as §2
Mus musculus [10] = assay: Inoculation of 10 e5 L1210 cells, ip, on day 0, & treatment was started on day 1 with the administration of the compound, ip, in groups of five B6D2F1J male mice at dose 1.0 mg/kg; T=19; C=9; assay type: functional
Mus musculus [11] = assay: Inoculation of 10 e5 L1210 cells, ip, on day 0, & treatment was started on day 1 with the administration of the compound, ip, in groups of five B6D2F1J male mice at dose 1.0 mg/kg
Mus musculus [12] = assay: Inoculation of 10 e5 L1210 cells, ip, on day 0, & treatment was started on day1 with the administration of the compound, ip, in groups of five B6D2F1J male mice at dose 0.5 mg/kg
Mus musculus [13] = assay: Inoculation of 10 e5 L1210 cells, ip, on day 0, & treatment was started on day 1 with the administration of the compound, ip, in groups of five B6D2F1J male mice at dose 0.5 mg/kg; 14-20; assay type: functional
How it was run: (§3)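 Vehicle sterile 0.9% NaCl, ip. Dosing on days 1-10: twice daily on days 1-4 and 7-10, once daily on days 5 and 6 with a double dose given on those days. Endpoint is increase in life span (ILS) versus untreated controls. Doses are also stated as MTX-equivalent doses rounded to the nearest mg/kg.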

Mus musculus [14] = assay: Inoculation of 10 e5 L1210 cells, ip, on day 0, & treatment was started on day 1 with the administration of the compound, ip, in groups of five B6D2F1J male mice at dose 1.0 mg/kg; 17-22; assay type: functional; how it was run: as §3
Mus musculus [15] = assay: Inoculation of 10 e5 L1210 cells, ip, on day 0, & treatment was started on day 1 with the administration of the compound, ip, in groups of five B6D2F1J male mice at dose 0.5 mg/kg; T =18; C=9; assay type: functional
Mus musculus [16] = assay: Inoculation of 10 e5 L1210 cells, ip, on day 0, & treatment was started on day1 with the administration of the compound, ip, in groups of five B6D2F1J male mice at dose 1 mg/kg; assay type: functional
How it was run: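 Male B6D2F1J mice, five per group, received 10^5 L1210 cells ip on day 0. From day 1, drug in sterile 0.9% NaCl was injected ip twice daily on days 1–4 and 7–10, with one double dose on each of days 5 and 6. […]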

Mus musculus [17] = assay: Inoculation of 10 e5 L1210 cells, ip, on day 0, & treatment was started on day 1 with the administration of the compound, ip, in groups of five B6D2F1J male mice at dose 0.5 mg/kg; assay type: functional

SMILES | pIC50 (L1210 [1]) | Relative activity (L1210 [2]) | pIC50 (Dihydrofolate reductase) | pIC50 (H35 [3]) | 7-day weight change (Mus musculus [4]) [%] | 7-day weight change (Mus musculus [5]) [%] | Relative activity (H35 [6]) | Relative activity (H35R0.3 [7]) | 7-day weight change (Mus musculus [8]) [%] | pIC50 (H35R0.3 [9]) | median survival (days) (Mus musculus [10]) | ILS at 1 mg/kg (Mus musculus [11]) [%] | ILS at 0.5 mg/kg (Mus musculus [12]) [%] | Survival range (Mus musculus [13]) | Survival range (Mus musculus [14]) | median survival (days) (Mus musculus [15]) | 7-day weight change (Mus musculus [16]) [%] | 7-day weight change (Mus musculus [17]) [%]
CN(Cc1cnc2nc(N)nc(N)c2n1)c1ccc(C(=O)NC(CCC(=O)NCCCCC(N)C(=O)O)C(=O)O)cc1 (stereo unspecified) | 6.12 | 0.032 | 7.06 | 6.40 | 11 | 2 | 0.025 | 0.3 | 5 | 5.22 |  |  |  |  |  |  |  | 
CN(Cc1cnc2nc(N)nc(N)c2n1)c1ccc(C(=O)N[C@@H](CCC(=O)O)C(=O)O)cc1 [METHOTREXATE] | 7.62 |  |  | 8.00 |  |  |  |  |  | 5.74 | 19 | 111 | 100 | 20 | 22 | 18 | -9 | 0
